Experimental data published in PubChem BioAssay AID463111 (Johns Hopkins Ion Channel Center, 2010).
In all, about 310,000 compounds went through this assay and about 2,800 (0.9%) were called active.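 Rule for the calls: active = B-score of the integrated calcium signal more than 4 SD below the library mean, with starting fluorescence not abnormally high; inactive = the rest.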 This excerpt belongs to a sample that is enriched for actives.

Experiment: RGS4 potentiators or activators, primary screen, cell-based, HEK293 M3R inducible RGS4, calcium flux (AID 463111);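 for B-score: negative B-score means reduced calcium response which marks RGS4 activation or potentiation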
Settings: HEK293 M3R/inducible RGS4, carbachol calcium flux Fluo4, at 10 µM; hits give low values
Outline: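 Assay system: Inducible-RGS4 HEK293 cells carrying M3 receptor | Schedule: Compound preincubation 20 min at room temperature before agonist | Signal: Kinetic calcium fluorescence imaging with Fluo4-AM dye, 2 µM | Read-out basis: B score from integrated fluorescence ratio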

| SMILES | B-score |
| --- | --- |
| CC(C)Oc1ccc(CN2CCC(n3nccc3NC(=O)c3cccnc3)CC2)cc1 | inactive |
| COc1ccc(N(CC(=O)Nc2cc(OC)ccc2OC)S(=O)(=O)c2c(C)noc2C)cc1 | inactive |
| COc1ccccc1C(=O)NC(=S)Nc1ccccc1N1CCCCC1 | inactive |
| CCCC(=O)NC(Nc1ccccc1OC)C(Cl)(Cl)Cl (configuration not stated) | inactive |
| COc1ccc(CN2CCCC(C(=O)c3ccc(Cl)cc3)C2)cc1Cn1cncn1 (configuration not stated) | -10.3 (active) |
| Cn1nc(C(F)(F)F)c(C(=O)Nc2cccc(C(F)(F)F)c2)c1SCc1ccc(Cl)cc1 | -10.4 (active) |
| COc1cc(SC#N)ccc1N=Cc1c(C)[nH]n(-c2ccc(C)cc2)c1=O | inactive |
| COc1ccc(C(=O)N(C)CC(O)c2ccccc2)cc1OC1CCN(C(C)=O)CC1 (configuration not stated) | inactive |
| CN(C)CCOC(=O)C(c1ccccc1)C1(O)CCCC1 (configuration not stated) | inactive |
| O=C(NCCCCc1ccccc1)C1CC(c2ccc([N+](=O)[O-])cc2)=NO1 (configuration not stated) | inactive |
| O=C(NCCCO)c1cc2c([nH]c3ccccc32)c(-c2ccc(F)cc2)n1 | inactive |
| O=[N+]([O-])c1ccccc1OCCCCN1CCCCC1 | inactive |
| COC(=O)c1ccc(COc2ccc(/C=C/C(=O)c3ccc(OC)c(CSCC(=O)O)c3)cc2OC)cc1 | inactive |
| O=C(NCc1ccc(F)cc1)C1CCN(C(=O)Nc2ccc(F)cc2)CC1 | inactive |
| NC1=NC(c2ccc([N+](=O)[O-])cc2)N(c2ccc(F)cc2)C(N)=N1 (configuration not stated) | inactive |
| C=CCn1c(SCC(=O)Nc2nc3ccccc3s2)nnc1-c1ccccc1O | inactive |
| CN1C(=O)/C(=C/c2ccc(C(=O)NC3CCCC3)cc2)Oc2ccccc21 | inactive |
| Clc1ccc(COn2c(-c3ccc(Cl)cc3Cl)nc3ncccc32)cc1 | -8.26 (active) |
| O=C(NCC1CCCO1)c1cc(-c2ccccc2)nc2ccccc12 (configuration not stated) | inactive |
| CC(=O)c1cccc(CN2CCC(CO)(Cc3ccccc3)CC2)c1 | inactive |
| CCCc1ccc(OCc2ccc(C(=O)N/N=C/c3cccc([N+](=O)[O-])c3)o2)c(OC)c1 | inactive |
| Cc1ccc(OCCCn2c(=O)oc3ccccc32)cc1 | inactive |
| O=C(COc1ccc(Cl)cc1[N+](=O)[O-])N1CCCCC1 | inactive |
| CCCNC(=O)CCn1nc(-c2ccccc2)c2ccccc2c1=O | inactive |
| O=C(Cc1ccccc1)NNC1CC(=O)N(c2ccc(Br)cc2)C1=O (configuration not stated) | inactive |
| S=c1[nH]nc(-c2ccc(Cl)cc2)n1CC1CCCO1 (configuration not stated) | -8.73 (active) |
| OCCC1CN(Cc2ccc3nsnc3c2)CCN1C1CCCCC1 (configuration not stated) | inactive |
